Assay results published in ChEMBL document CHEMBL2413060, “Synthesis, biological evaluation and molecular docking studies of some pyrimidine derivatives” (2013).
In brackets after ≈: the same amount, converted by molar mass. Blank lines part the entries; values can stand above or below the compound they belong to.

Tests used:
Type in all cases: functional
[1] = system: Staphylococcus aureus; assay: Antibacterial activity against Staphylococcus aureus ATCC 6538P after 24 hrs by two-fold serial dilution method relative to ampicillin
[2] = system: Staphylococcus aureus; assay: Antibacterial activity against Staphylococcus aureus ATCC 6538P after 24 hrs by two-fold serial dilution method
In short: (§1)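 Two-fold serial broth dilution in sterile nutrient broth at 500, 250, 125, 62.5, 31.25, 15.63, 7.82 and 3.91 µg/ml, with dimethylformamide ≤2.5%. Organisms were pre-grown 24 h in broth, and 0.1 ml inoculum was added per 5 ml tube. Tubes were incubated at 37°C, 24 h for bacteria and 48 h for fungi. MIC was taken as the lowest concentration giving no turbidity.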

[3] = system: Candida albicans; assay: Antifungal activity against Candida albicans ATCC 2091 assessed as diameter of inhibition zone at 1 mg/ml after 48 hrs by cup diffusion method (reference value: 22 mm); details: ATCC 2091, 48 h, read-out: DIZ
[4] = system: Shigella flexneri; assay: Antibacterial activity against Shigella flexneri ATCC 15391 assessed as diameter of inhibition zone at 1 mg/ml after 24 hrs by cup diffusion method (reference value: 17 mm); details: ATCC 15391, 24 h, read-out: DIZ
[5] = system: Staphylococcus aureus; assay: Antibacterial activity against Staphylococcus aureus ATCC 6538P assessed as diameter of inhibition zone at 1 mg/ml after 24 hrs by cup diffusion method (reference value: 15 mm); details: read-out: DIZ
[6] = system: Pseudomonas aeruginosa; assay: Antibacterial activity against Pseudomonas aeruginosa ATCC 9027 assessed as diameter of inhibition zone at 1 mg/ml after 24 hrs by cup diffusion method (reference value: 16 mm); details: ATCC 9027, 24 h, read-out: DIZ
[7] = system: NCI/ADR-RES; assay: Cytotoxicity against human NCI/ADR-RES cells assessed as growth inhibition at 10 uM; details: read-out: GI
In short: (§2)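 Single-dose screen on human tumour cell lines. Growth of treated cells is expressed as percent of untreated growth, plotted as a mean graph, and reported as percent growth inhibition.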

[8] = system: HCC 2998; assay: Cytotoxicity against human HCC2998 cells assessed as growth inhibition at 10 uM; details: read-out: GI
[9] = system: RPMI-8226; assay: Cytotoxicity against human RPMI8226 cells assessed as growth inhibition at 10 uM; details: read-out: GI; in short: as §2
[10] = system: CCRF-CEM; assay: Cytotoxicity against human CCRF-CEM cells assessed as growth inhibition at 10 uM; details: read-out: GI
[11] = system: Pseudomonas aeruginosa; assay: Antibacterial activity against Pseudomonas aeruginosa ATCC 9027 after 24 hrs by two-fold serial dilution method relative to ofloxacin
[12] = system: Shigella flexneri; assay: Antibacterial activity against Shigella flexneri ATCC 15391 after 24 hrs by two-fold serial dilution method relative to ofloxacin
[13] = system: Shigella flexneri; assay: Antibacterial activity against Shigella flexneri ATCC 15391 after 24 hrs by two-fold serial dilution method; details: ATCC 15391, 24 h; in short: as §1
[14] = system: T47D; assay: Cytotoxicity against human T47D cells assessed as growth inhibition at 10 uM; details: read-out: GI; in short: as §2
[15] = system: PC-3; assay: Cytotoxicity against human PC3 cells assessed as growth inhibition at 10 uM; details: read-out: GI; in short: as §2
[16] = system: MCF7; assay: Cytotoxicity against human MCF7 cells assessed as growth inhibition at 10 uM; details: read-out: GI; in short: as §2
[17] = system: TK-10; assay: Cytotoxicity against human TK10 cells assessed as growth inhibition at 10 uM; details: read-out: GI
In short: (§3)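 Single-dose screen in a sixty-cell human tumour line panel; percent growth of treated cells relative to untreated was read and reported as percentage growth inhibition, shown as a mean graph. Compounds meeting the threshold inhibition criteria went on to five-dose testing.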

[18] = system: CAKI-1; assay: Cytotoxicity against human Caki1 cells assessed as growth inhibition at 10 uM; details: read-out: GI
[19] = system: A498; assay: Cytotoxicity against human A498 cells assessed as growth inhibition at 10 uM; details: read-out: GI
[20] = system: SK-OV-3; assay: Cytotoxicity against human SKOV3 cells assessed as growth inhibition at 10 uM; details: read-out: GI; in short: as §2
[21] = system: IGROV-1; assay: Cytotoxicity against human IGROV1 cells assessed as growth inhibition at 10 uM; details: read-out: GI
[22] = system: UACC-62; assay: Cytotoxicity against human UACC62 cells assessed as growth inhibition at 10 uM; details: read-out: GI; in short: as §3
[23] = system: SK-MEL-2; assay: Cytotoxicity against human SK-MEL-2 cells assessed as growth inhibition at 10 uM; details: read-out: GI; in short: as §2
[24] = system: M14; assay: Cytotoxicity against human M14 cells assessed as growth inhibition at 10 uM; details: read-out: GI
[25] = system: Malme-3M; assay: Cytotoxicity against human MALME-3M cells assessed as growth inhibition at 10 uM; details: read-out: GI
[26] = system: SNB-75; assay: Cytotoxicity against human SNB75 cells assessed as growth inhibition at 10 uM; details: read-out: GI; in short: as §2
[27] = system: SF-295; assay: Cytotoxicity against human SF295 cells assessed as growth inhibition at 10 uM; details: read-out: GI; in short: as §2
[28] = system: NCI-H522; assay: Cytotoxicity against human NCI-H522 cells assessed as growth inhibition at 10 uM; details: read-out: GI; in short: as §2
[29] = system: NCI-H460; assay: Cytotoxicity against human NCI-H460 cells assessed as growth inhibition at 10 uM; details: read-out: GI; in short: as §2
[30] = system: HOP-92; assay: Cytotoxicity against human HOP92 cells assessed as growth inhibition at 10 uM; details: read-out: GI
[31] = system: HOP-62; assay: Cytotoxicity against human HOP62 cells assessed as growth inhibition at 10 uM; details: read-out: GI
[32] = Cytotoxicity against human EKVX cells assessed as growth inhibition at 10 uM; details: read-out: GI
[33] = system: SR; assay: Cytotoxicity against human SR cells assessed as growth inhibition at 10 uM; details: read-out: GI; in short: as §2
[34] = system: K562; assay: Cytotoxicity against human K562 cells assessed as growth inhibition at 10 uM; details: read-out: GI
[35] = system: RXF 393; assay: Cytotoxicity against human RXF393 cells assessed as growth inhibition at 10 uM; details: read-out: GI; in short: as §2
[36] = system: Candida albicans; assay: Antifungal activity against Candida albicans ATCC 2091 after 48 hrs by two-fold serial dilution method; details: ATCC 2091, 48 h; in short: as §1
[37] = system: Candida albicans; assay: Antifungal activity against Candida albicans ATCC 2091 after 48 hrs by two-fold serial dilution method relative to clotrimazole
[38] = system: MDA-MB-435; assay: Cytotoxicity against human MDA-MB-435 cells assessed as growth inhibition at 10 uM; details: read-out: GI; in short: as §2
[39] = system: BT-549; assay: Cytotoxicity against human BT549 cells assessed as growth inhibition at 10 uM; details: read-out: GI
[40] = system: Hs-578T; assay: Cytotoxicity against human Hs578T cells assessed as growth inhibition at 10 uM; details: read-out: GI
[41] = system: UO-31; assay: Cytotoxicity against human UO31 cells assessed as growth inhibition at 10 uM; details: read-out: GI; in short: as §3
[42] = system: SN12C; assay: Cytotoxicity against human SN12C cells assessed as growth inhibition at 10 uM; details: read-out: GI; in short: as §2
[43] = system: ACHN; assay: Cytotoxicity against human ACHN cells assessed as growth inhibition at 10 uM; details: read-out: GI
[44] = system: 786-0; assay: Cytotoxicity against human 786-0 cells assessed as growth inhibition at 10 uM; details: read-out: GI
[45] = system: OVCAR-8; assay: Cytotoxicity against human OVCAR8 cells assessed as growth inhibition at 10 uM; details: read-out: GI; in short: as §2
[46] = system: OVCAR-3; assay: Cytotoxicity against human OVCAR3 cells assessed as growth inhibition at 10 uM; details: read-out: GI; in short: as §2
[47] = system: UACC-257; assay: Cytotoxicity against human UACC257 cells assessed as growth inhibition at 10 uM; details: read-out: GI; in short: as §3
[48] = system: SK-MEL-28; assay: Cytotoxicity against human SK-MEL-28 cells assessed as growth inhibition at 10 uM; details: read-out: GI; in short: as §2
[49] = system: SF-539; assay: Cytotoxicity against human SF539 cells assessed as growth inhibition at 10 uM; details: read-out: GI; in short: as §2
[50] = system: HCT-116; assay: Cytotoxicity against human HCT116 cells assessed as growth inhibition at 10 uM; details: read-out: GI
[51] = system: NCI-H322M; assay: Cytotoxicity against human NCI-H322M cells assessed as growth inhibition at 10 uM; details: read-out: GI; in short: as §2

MIC [2]: 125 µg/mL (≈ 506 µM)
Compound: CSc1nc(-c2ccco2)c(C#N)c(=O)n1C
Activity [1]: 50% | zone of inhibition at 1000 µg/mL [3]: 22 mm | zone of inhibition at 1000 µg/mL [4]: 17 mm | zone of inhibition at 1000 µg/mL [5]: 19 mm | zone of inhibition at 1000 µg/mL [6]: 17 mm | inhibition of growth at 10 µM [7]: 48.8% | inhibition of growth at 10 µM [8]: 98.4%

MIC [13]: 125 µg/mL (≈ 434 µM)
Compound: N#Cc1c(N2CCOCC2)nc(=S)[nH]c1-c1ccco1
inhibition of growth at 10 µM [9]: 57% | inhibition of growth at 10 µM [10]: 50.4% | Activity [11]: 60% | Activity [12]: 60% | zone of inhibition at 1000 µg/mL [3]: 22 mm | zone of inhibition at 1000 µg/mL [4]: 22 mm | zone of inhibition at 1000 µg/mL [5]: 15 mm | zone of inhibition at 1000 µg/mL [6]: 16 mm | inhibition of growth at 10 µM [14]: 81.1% | inhibition of growth at 10 µM [7]: 59.8% | inhibition of growth at 10 µM [15]: 57.4% | inhibition of growth at 10 µM [16]: 73.3% | inhibition of growth at 10 µM [17]: 52.9% | inhibition of growth at 10 µM [18]: 41.8% | inhibition of growth at 10 µM [19]: 101% | inhibition of growth at 10 µM [20]: 45% | inhibition of growth at 10 µM [21]: 79.3% | inhibition of growth at 10 µM [22]: 56.7% | inhibition of growth at 10 µM [23]: 63% | inhibition of growth at 10 µM [24]: 60.2% | inhibition of growth at 10 µM [25]: 97.8% | inhibition of growth at 10 µM [26]: 84.1% | inhibition of growth at 10 µM [27]: 52.6% | inhibition of growth at 10 µM [8]: 121% | inhibition of growth at 10 µM [28]: 50.4% | inhibition of growth at 10 µM [29]: 49.9% | inhibition of growth at 10 µM [30]: 112% | inhibition of growth at 10 µM [31]: 64.2% | inhibition of growth at 10 µM [32]: 51.2% | inhibition of growth at 10 µM [33]: 82.2%

Compound: Cn1c(N2CCOCC2)nc(-c2ccc([N+](=O)[O-])cc2)c(C#N)c1=O
inhibition of growth at 10 µM [9]: 39.7% | inhibition of growth at 10 µM [34]: 41.8% | zone of inhibition at 1000 µg/mL [3]: 22 mm | zone of inhibition at 1000 µg/mL [4]: 17 mm | zone of inhibition at 1000 µg/mL [5]: 15 mm | zone of inhibition at 1000 µg/mL [6]: 16 mm | inhibition of growth at 10 µM [35]: 47.7% | inhibition of growth at 10 µM [21]: 40.1% | inhibition of growth at 10 µM [30]: 44.3%

MIC [36]: 125 µg/mL (≈ 283 µM)
Compound: N#Cc1c(-c2ccccc2)nc(SCC(O)CN2CCOCC2)nc1N1CCOCC1 (stereo not given)
Activity [37]: 60% | zone of inhibition at 1000 µg/mL [3]: 24 mm | zone of inhibition at 1000 µg/mL [4]: 18 mm | zone of inhibition at 1000 µg/mL [5]: 15 mm | zone of inhibition at 1000 µg/mL [6]: 16 mm | inhibition of growth at 10 µM [14]: 74% | inhibition of growth at 10 µM [38]: 47% | inhibition of growth at 10 µM [39]: 70.5% | inhibition of growth at 10 µM [40]: 93.8% | inhibition of growth at 10 µM [15]: 43.5% | inhibition of growth at 10 µM [16]: 95% | inhibition of growth at 10 µM [17]: 59.2% | inhibition of growth at 10 µM [41]: 58.3% | inhibition of growth at 10 µM [42]: 42.2% | inhibition of growth at 10 µM [18]: 62.6% | inhibition of growth at 10 µM [19]: 103% | inhibition of growth at 10 µM [43]: 45.6% | inhibition of growth at 10 µM [44]: 61.9% | inhibition of growth at 10 µM [20]: 58.9% | inhibition of growth at 10 µM [45]: 66.6% | inhibition of growth at 10 µM [46]: 64.6% | inhibition of growth at 10 µM [21]: 130% | inhibition of growth at 10 µM [22]: 57.1% | inhibition of growth at 10 µM [47]: 82.9% | inhibition of growth at 10 µM [48]: 40.1% | inhibition of growth at 10 µM [23]: 92.7% | inhibition of growth at 10 µM [24]: 40.1% | inhibition of growth at 10 µM [25]: 76.9% | inhibition of growth at 10 µM [26]: 105% | inhibition of growth at 10 µM [49]: 43.4% | inhibition of growth at 10 µM [27]: 56.4% | inhibition of growth at 10 µM [50]: 42.5% | inhibition of growth at 10 µM [29]: 66% | inhibition of growth at 10 µM [51]: 47.7% | inhibition of growth at 10 µM [30]: 69.3% | inhibition of growth at 10 µM [31]: 52%
